The record followed here is ChEMBL document CHEMBL1275590, “Novel arylimidamides for treatment of visceral leishmaniasis” (Antimicrob Agents Chemother, 2010).

Series [1] has as its system Mus musculus. The series can be described thus: Toxicity in BALB/c mouse assessed as splenic lymphoid depletion at 150 mg/kg/day, po. The arrangement: route oral. The conditions noted are these: in vivo. In kind it is organism-based. An outline of the steps: (§1)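 Five-day repeat-dose study in female BALB/c mice (n = 5 per dose level): oral dosing once daily for five consecutive days in sterile water prepared fresh daily under yellow light, 20 ml/kg. Vehicle controls received sterile water only. Clinical observations and body weights were recorded, with blood for hematology and serum chemistry taken on day 6 before necropsy. A veterinary pathologist examined formalin-fixed tissues.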

Series [2] deals with Mus musculus. The series can be described thus: Toxicity in BALB/c mouse at 25 mg/kg/day, po administered for five days. It counts as organism-based. The arrangement: route oral. The settings on record: in vivo.
The test system of series [3] is Mus musculus. Kind of series: Toxicity in BALB/c mouse assessed as hypoactivity at 100 mg/kg/day, ip after second dose. In kind it is organism-based. Further details: route intraperitoneal. The settings on record: in vivo.
A short description of series [4]: Tmax in Swiss Webster mouse at 1 mg/kg, iv by HPLC-MS/MS analysis. The arrangement: dose 1 mg/kg, route intravenous. It counts as ADME, organism-based. The conditions noted are these: in vivo. An outline of the steps:
(§2)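 Male Swiss Webster mice (n = 3 per time point), single dose by oral gavage (sterile water solution) or tail-vein bolus i.v. (water diluted 1:1 with 2× saline, over ~10–20 s); dose volume 5 ml/kg. Terminal blood sampled from 5 min to 72 h postdose; plasma quantified by HPLC-MS/MS (positive-ion SRM). Noncompartmental analysis gave Cmax, Tmax, AUC0-∞, CL, Vss; bioavailability from p.o. versus i.v. exposure.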

Series [5] is described as follows: Volume of distribution in Swiss Webster mouse at 4.9 mg/kg, iv by HPLC-MS/MS analysis. It counts as ADME, organism-based. Further details: dose 4.9 mg/kg, route intravenous. The conditions noted are these: in vivo. Summed up:
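Male Swiss Webster mice (n = 3 per time point) got a single tail-vein bolus over ~10 to 20 s, 5 ml/kg. Compound was dissolved in sterile water at 2× and diluted 1:1 with 2× saline. Terminal blood was taken from 5 min to 72 h, and plasma was quantified by HPLC-MS/MS. Vss came from noncompartmental analysis.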

In series [6] the test system is Mus musculus. The series can be described thus: Volume of distribution in Swiss Webster mouse at 16.5 mg/kg, po by HPLC-MS/MS analysis. In kind it is ADME, organism-based. Further details: dose 16.5 mg/kg, route oral. The conditions noted are these: in vivo. Summed up: (§3)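 Male Swiss Webster mice (n = 3 per time point) got a single oral gavage dose in sterile water, 5 ml/kg. The 5 mM formulation was a clear solution; the 20 and 40 mM formulations were gelatinous. Terminal blood was collected from 5 min to 72 h postdose, and plasma was analysed by HPLC-MS/MS. Volume of distribution came from noncompartmental analysis.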

A short description of series [7]: Oral bioavailability in Swiss Webster mouse at 66 mg/kg by HPLC-MS/MS analysis. In kind it is ADME, organism-based. The settings on record: in vivo. An outline of the steps: as §2
Series [8] has as its system Mus musculus. Kind of series: Volume of distribution in Swiss Webster mouse at 131 mg/kg, po by HPLC-MS/MS analysis. It counts as ADME, organism-based. Further details: dose 131 mg/kg, route oral. The settings on record: in vivo. An outline of the steps: as §3
Series [9] deals with Mus musculus. The series can be described thus: Toxicity in BALB/c mouse at 150 mg/kg/day, po administered for five days measured on day 5. It counts as organism-based. Further details: route oral. The settings on record: in vivo. Summed up:
as §1

The test system of series [10] is Mus musculus. The series can be described thus: Toxicity in BALB/c mouse assessed as decrease in body weight at 150 mg/kg/day, po administered for five days. The arrangement: route oral. The settings on record: in vivo. In kind it is organism-based. Summed up:
(§4)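 Female BALB/c mice (n = 5 per dose), dosed once daily for 5 consecutive days p.o. (20 ml/kg) or i.v. (10 ml/kg) with compound in sterile water, prepared fresh daily under yellow light. Vehicle controls n = 5 per route. Clinical observations, body weights, serum chemistry and hematology on day 6 before necropsy; histopathology of formalin-fixed tissues. Chemistry analysed by one-way ANOVA with Dunnett's posttest.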

The test system of series [11] is Mus musculus. The series can be described thus: Hepatotoxicity in BALB/c mouse assessed as ALT level in serum at 10 mg/kg/day, iv administered for five days (Rvb= 34 U/L). In kind it is toxicity, organism-based. Further details: route intravenous. The settings on record: in vivo.
Series [12] relates to Mus musculus. The series can be described thus: Hepatotoxicity in BALB/c mouse assessed as AST level in serum at 150 mg/kg/day, po administered for five days (Rvb= 70 U/L). It counts as toxicity, organism-based. Further details: route oral. The settings on record: in vivo.
For series [13], the system named is Mus musculus. The series can be described thus: Hepatotoxicity in BALB/c mouse assessed as ALT level in serum at 150 mg/kg/day, po administered for five days (Rvb= 36 U/L). The arrangement: route oral. The conditions noted are these: in vivo. It counts as toxicity, organism-based.
Series [14] has as its system Mus musculus. The series can be described thus: Hepatotoxicity in BALB/c mouse assessed as alkaline phosphatase level in serum at 100 mg/kg/day, po administered for five days (Rvb= 129 U/L). In kind it is toxicity, organism-based. Further details: route oral. The settings on record: in vivo.
A short description of series [15]: Induction of mutagenicity in Salmonella serovar Typhimurium TA 100 assessed as number of revertant colonies at 100 ug by Ames assay in presence of Aroclor 1254-induced rat liver S9 metabolic activation system. It counts as toxicity, subcellular, Salmonella enterica subsp. enterica serovar Typhimurium. Summed up:
(§5)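 Ames plate incorporation with S. Typhimurium TA98 and TA100, with or without Aroclor 1254-induced rat liver S9 (10% vol/vol). Compound was dissolved in sterile water and serially diluted to 1–500 μg/plate. Positive controls were 2-nitrofluorene and sodium azide without S9, and 2-aminoanthracene with S9; sterile water and DMSO served as vehicles. Revertant colonies and background lawn were scored. A mutagen was defined as a mean revertant count at least 2-fold over solvent control. Single experiment.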
A general note: The Ames test detects mutagens through reverse mutation in bacteria.

Series [16] is described as follows: Induction of mutagenicity in Salmonella serovar Typhimurium TA 100 assessed as number of revertant colonies at 50 ug by Ames assay. It counts as toxicity, Salmonella enterica subsp. enterica serovar Typhimurium. The conditions noted are these: in vivo. An outline of the steps:
as §5

Series [17] has as its system Leishmania donovani. The series can be described thus: Antileishmanial activity against Leishmania donovani promastigotes in po dosed BALB/c mouse assessed as inhibition of liver parasitemia. It counts as functional, organism-based. An outline of the steps:
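Murine VL model in L. donovani-infected mice. Compounds were dissolved in water and given i.p. or p.o. once daily for 5 days (4 days for one i.p. regimen). Liver parasitemia was compared with untreated controls by unpaired Student's t test, P ≤ 0.05.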

The subject of series [18] is Leishmania donovani. The series can be described thus: Antileishmanial activity against Leishmania donovani WR378 infected in golden Syrian hamster assessed as reduction in liver parasitemia at 30 mg/kg/day, po administered for five days. In kind it is functional. The settings on record: 120 h. Summed up:
(§6)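 11-day golden hamster VL model adapted from an 8-day method, using L. donovani WR378 metacyclic promastigotes. Dosing was oral, once daily for 5 days. Animals were euthanized on day 11 post-infection. Liver, spleen and femoral bone marrow (flushed with Schneider's medium) were harvested.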

The test system of series [19] is Leishmania donovani. Kind of series: Antileishmanial activity against Leishmania donovani WR378 infected in golden Syrian hamster assessed as reduction in spleen parasitemia at 100 mg/kg/day, po administered for five days. It counts as functional. The settings on record: 120 h. An outline of the steps: as §6
A short description of series [20]: Cmax in Swiss Webster mouse at 5 mg/kg, iv by HPLC-MS/MS analysis. In kind it is ADME, organism-based. Further details: dose 5 mg/kg, route intravenous. The settings on record: in vivo. Summed up:
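Male Swiss Webster mice, n = 3 per time point. For i.v., the compound was dissolved in sterile water, diluted 1:1 with 2× saline, and given as a tail-vein bolus over ~10–20 s. For p.o., it was given by gavage in sterile water. Dose volume was 5 ml/kg. Terminal plasma was taken from 5 min to 72 h and measured by HPLC-MS/MS (calibration 2.5–10,000 nM). Parameters came from noncompartmental analysis.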

The subject of series [21] is Mus musculus. The series can be described thus: Toxicity in BALB/c mouse assessed as occurrence of tremor at 50 mg/kg, iv. In kind it is organism-based. The arrangement: dose 50 mg/kg, route intravenous. The conditions noted are these: in vivo. An outline of the steps:
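Single-dose escalation: female BALB/c mice (n = 1 per dose level) given one i.v. dose in sterile water (10 ml/kg), 5–50 mg/kg, observed for 2 days.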

The test system of series [22] is Mus musculus. Kind of series: Toxicity in BALB/c mouse assessed as occurrence of tremor at 20 mg/kg/day, iv administered for five days measured on day 2. In kind it is organism-based. The conditions noted are these: in vivo. The arrangement: route intravenous. An outline of the steps:
as §4

Series [23] is described as follows: Induction of mutagenicity in Salmonella serovar Typhimurium TA 98 assessed as number of revertant colonies at 10 ug by Ames assay in presence of Aroclor 1254-induced rat liver S9 metabolic activation system. In kind it is toxicity, subcellular, Salmonella enterica subsp. enterica serovar Typhimurium. An outline of the steps:
as §5

Series [24] is described as follows: Drug level in Swiss Webster mouse liver at 70 mg/kg, po after 2 hrs by HPLC/UV analysis. The settings on record: read-out: Drug uptake.

Calls of active or inactive are those of the source.

As usually defined, the Tmax is the time at which the peak concentration occurs. The term bioavailability denotes the share of a dose that reaches the circulation, judged against a reference dose that is usually intravenous. On to `CCOc1cc(NC(=N)c2ccccn2)ccc1-c1ccc(-c2ccc(NC(=N)c3ccccn3)cc2OCC)o1`, for which the Activity entry is given as “Toxic” in series [1]; “Non-toxic” in [2]; “Toxic” in series [3]; “Toxic” in series [9]; “Toxic” in [10]; 40 U/L in series [11]. Also, the Activity in series [12] is 770 U/L; in [13] it was 220 U/L; in series [14], 120 U/L. Also, the time of peak concentration (Tmax) in [4] turned out to be 5 min. For the same compound, the Vd in series [5] worked out at 22 L/kg; in series [6], 57 L/kg; in [8], 76 L/kg. In series [7], this compound yielded a bioavailability of 9.3%.

As a reminder, the inhibition in vivo is the relative decrease from the control value, in per cent. A word on the Cmax: it is the peak of the concentration-time curve. `CC(C)Oc1cc(NC(=N)c2ccccn2)ccc1-c1ccc(-c2ccc(NC(=N)c3ccccn3)cc2OC(C)C)o1`: the Activity is recorded as 98 in [15]; 79 in series [16]; “Toxic” in series [21]; “Toxic” in series [22]; 38 in [23]. Moreover, in [17], the result was Active. Further, the inhibition in vivo at 30 mg/kg/day in series [18] was determined as 75%. The inhibition in vivo at 100 mg/kg/day in series [19] amounted to 79%. The peak level in series [20] (Cmax) was 10.4 µM. For the same compound, the concentration at 2 h in series [24] amounted to 45.8 µM.
